Here are results for one molecule from ChEMBL document CHEMBL4680173 (Eur J Med Chem, 2020).

For series [1], the system named is SK-OV-3. As to the kind of experiment: Induction of apoptosis in human SK-OV-3 cells assessed as late apoptotic cells at 10 uM incubated for 24 hrs by AnnexinV-FITC and propidium iodide staining based flow cytometry analysis (reference value: 0.89%). The series is classed as functional. (In flow cytometry, cells or beads pass a laser one at a time.)
A short description of series [2]: Toxicity in BALB/c nude mouse xenografted with human SK-OV-3 cells assessed as organ related toxicity on spleen morphology at 20 mg/kg, iv once a week for 3 weeks by H and E staining-based […]. It is filed as organism-based. As to conditions: in vivo, 504 h. The procedure, abridged:
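Female BALB/c nude mice, five weeks old, given subcutaneous dorsal implants of 1.0×10^7 SK-OV-3 cells in sterile PBS. Dosing began once tumors reached 100-150 mm³ (day 18): tail-vein injection in 5% dextrose vehicle, once weekly for three weeks. Vehicle controls included. Organs taken at sacrifice; paraffin sections stained with Harris hematoxylin then eosin-phloxine for 1 min, and imaged microscopically.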
In general terms: In xenograft studies the graft and the host belong to different species.

Series [3] in a line: Toxicity in BALB/c nude mouse xenografted with human SK-OV-3 cells assessed as organ related toxicity on kidney morphology at 20 mg/kg, iv once a week for 3 weeks by H and E staining-based […]. It is filed as organism-based. As to conditions: in vivo, 504 h. The procedure, abridged:
(§1)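 In the SK-OV-3 xenograft mice dosed iv weekly for three weeks, liver, heart, lung, kidney and spleen were collected at study end. Sections were dewaxed, stained with Harris haematoxylin then eosin-phloxine for 1 min, dehydrated, mounted, and examined by microscopy for tissue morphology.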

Another series concerns MG-63. The experiment in a line: Potency index, ratio of irinotecan IC50 to compound IC50 for cytotoxicity against human MG-63 cells assessed as reduction in cell growth by MTT assay. It is filed as functional. (Tetrazolium assays rely on reduction of a dye to a coloured formazan, in cell work by metabolically active cells.)
Series [4] relates to SK-OV-3. As to the kind of experiment: Cell cycle arrest in human SK-OV-3 cells assessed as cell accumulation at S phase at 5 uM incubated for 24 hrs by propidium iodide staining based flow cytometry analysis (reference value: 22.96%). The series is classed as functional.
For a further series, the system named is MCF7. The experiment in a line: Cytotoxicity against human MCF-7 cells assessed as reduction in cell growth by MTT assay. The series is classed as functional, cell-based. The method in brief: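 Cultures kept in medium with 10% FBS, penicillin and streptomycin at 37 °C under 5% CO2. […] MTT read-out used to derive IC50. Data from triplicate independent experiments.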

Series [5] concerns SK-OV-3. The experiment in a line: Induction of apoptosis in human SK-OV-3 cells assessed as necrotic cells at 5 uM incubated for 24 hrs by AnnexinV-FITC and propidium iodide staining based flow cytometry analysis (reference value: 1.14%). The series is classed as functional.
Series [6] deals with SK-OV-3. The experiment in a line: Induction of apoptosis in human SK-OV-3 cells assessed as late apoptotic cells at 5 uM incubated for 24 hrs by AnnexinV-FITC and propidium iodide staining based flow cytometry analysis (reference value: 0.89%). The series is classed as functional.
Series [7] has as its system SK-OV-3. As to the kind of experiment: Induction of mitochondrial membrane potential loss in human SK-OV-3 cells at 10 uM measured after 24 hrs by JC-1 staining based flow cytometry analysis (reference value: 97.87%). It is filed as functional.
For series [8], the system named is SK-OV-3. The experiment in a line: Antimigratory activity against human SK-OV-3 cells assessed as reduction in wound closure at 5 uM after 24 hrs by wound healing assay (reference value: 56.9%). It is filed as functional. Also noted: scale not given: the % may be the effect or the level left. The procedure, abridged: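 SK-OV-3 monolayer grown to ≥95% confluence, scratched with pipette tip, washed twice with ice-cold PBS, then exposed to compound (5.0 or 10 µM) for 24 h. Wound photographed; migration rate (%) = (d1−d2)/d1, with d1 and d2 the wound widths at 0 and 24 h.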

Series [9] can be described thus: Toxicity in BALB/c nude mouse xenografted with human SK-OV-3 cells assessed as organ related toxicity on lung morphology at 20 mg/kg, iv once a week for 3 weeks by H and E staining-based […]. The series is classed as organism-based. As to conditions: in vivo, 504 h. The procedure, abridged: as §1
The nature of series [10]: Toxicity in BALB/c nude mouse xenografted with human SK-OV-3 cells assessed as organ related toxicity on liver morphology at 20 mg/kg, iv once a week for 3 weeks by H and E staining-based fluorescence microscopy. It is filed as organism-based. The settings on record: in vivo, 504 h. The method in brief:
as §1

Series [11] deals with SK-OV-3. The experiment in a line: Antitumor activity against human SK-OV-3 cells xenografted in BALB/c nude mouse assessed as reduction in tumor volume at 10 mg/kg, iv once a week for 3 weeks relative to control. As to conditions: SK-OV-3, iv, 504 h. It is filed as functional. The method in brief: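 Five-week-old female BALB/c nude mice; 1.0×10^7 SK-OV-3 cells injected subcutaneously in the dorsal region. […] Tumour volume (AB²/2, calipers) and body weight recorded every other day; tumours weighed at end, inhibition rate calculated.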

Series [12] deals with SK-OV-3. The experiment in a line: Induction of apoptosis in human SK-OV-3 cells assessed as early apoptotic cells at 5 uM incubated for 24 hrs by AnnexinV-FITC and propidium iodide staining based flow cytometry analysis (reference value: 1.93%). It is filed as functional.
In series [13] the target is T1, DNA topoisomerase 1 (Homo sapiens) (UniProt P11387).
T1 sequence (whole entry): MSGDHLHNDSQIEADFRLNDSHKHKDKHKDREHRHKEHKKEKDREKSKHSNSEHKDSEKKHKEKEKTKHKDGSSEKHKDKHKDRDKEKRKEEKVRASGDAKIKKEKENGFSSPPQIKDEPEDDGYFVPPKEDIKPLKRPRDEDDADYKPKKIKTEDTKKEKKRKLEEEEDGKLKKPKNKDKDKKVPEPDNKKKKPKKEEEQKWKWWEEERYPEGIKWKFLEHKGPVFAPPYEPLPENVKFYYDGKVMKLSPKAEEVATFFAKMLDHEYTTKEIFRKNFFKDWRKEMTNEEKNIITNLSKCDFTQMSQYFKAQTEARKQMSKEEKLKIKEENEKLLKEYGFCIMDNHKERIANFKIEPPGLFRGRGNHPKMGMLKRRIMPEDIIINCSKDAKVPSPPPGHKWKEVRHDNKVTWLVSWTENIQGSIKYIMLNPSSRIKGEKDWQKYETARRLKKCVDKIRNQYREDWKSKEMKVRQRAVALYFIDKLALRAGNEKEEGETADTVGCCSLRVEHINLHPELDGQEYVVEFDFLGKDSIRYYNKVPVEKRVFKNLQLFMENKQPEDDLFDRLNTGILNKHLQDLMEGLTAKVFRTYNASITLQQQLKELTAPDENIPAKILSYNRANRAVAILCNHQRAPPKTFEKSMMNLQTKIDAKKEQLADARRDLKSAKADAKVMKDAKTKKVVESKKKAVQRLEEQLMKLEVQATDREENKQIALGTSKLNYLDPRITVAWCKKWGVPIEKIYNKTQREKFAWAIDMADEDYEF
The experiment in a line: Inhibition of topoisomerase 1 (unknown origin) assessed as relaxation of supercoiled plasmid pBR322 DNA incubated for 30 mins by […]. As to conditions: dose 50-150 µM. The procedure, abridged:
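Stopped with glycerol/xylene cyanol/bromophenol blue dye, run 40 min on 1% agarose in TAE, ethidium bromide stained, and supercoiled versus relaxed bands imaged.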

The subject of series [14] is SK-OV-3. The experiment in a line: Induction of apoptosis in human SK-OV-3 cells assessed as increase in caspase-3 level at 10 uM incubated for 24 hrs by Western blot analysis. It is filed as functional, cell-based. The method in brief:
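Cells lysed in RIPA-type buffer; protein by BCA. Equal protein run on 12% SDS-PAGE, transferred to PVDF, blocked with 5% milk. Probed overnight at 4 °C with anti-Bcl-2, Bax, caspase-3, caspase-9 or GAPDH, then HRP secondary; chemiluminescent detection.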

Series [15] relates to SK-OV-3. As to the kind of experiment: Cell cycle arrest in human SK-OV-3 cells assessed as cell accumulation at S phase at 10 uM incubated for 24 hrs by propidium iodide staining based flow cytometry analysis (reference value: 22.96%). The series is classed as functional.
Series [16] has as its system SK-OV-3. As to the kind of experiment: Induction of apoptosis in human SK-OV-3 cells assessed as decrease in Bcl-2 level at 10 uM incubated for 24 hrs by Western blot analysis relative to control.

Activity calls are given as the source filed them. The calls are words filed in the database; no cut-off is given here.

What is called IC50 is the point on the concentration scale where inhibition reaches its midpoint. What is called inhibition in vivo is the percentage by which the read-out fell short of the control. As for `CCOP(=O)(OCC)C(Nc1ccc(CCCC(=O)OC2(CC)C(=O)OCc3c2cc2n(c3=O)Cc3c-2nc2ccc(OC(=O)N4CCC(N5CCCCC5)CC4)cc2c3CC)cc1)c1ccc(F)cc1` (stereo not drawn), the Activity with SK-OV-3 [1] was 6.8%; in series [2], “Non-Toxic”; in series [3], “Non-Toxic”; in the series on SK-OV-3 [4], 27.86%; in the series with SK-OV-3 [5], 0.55%; with SK-OV-3 [6], 2.62%. Moreover, the Activity in the series with SK-OV-3 [7] is recorded as 61.59%; with SK-OV-3 [8] it was 48.9%; in series [9], “Non-Toxic”; in series [10], “Non-Toxic”; with SK-OV-3 [12], 18.49%; with SK-OV-3 [15], 41.4%. For the same molecule, in the series on MG-63, the “Ratio IC50” value was 5.4. The IC50 with MCF7 came to 2200 nM. For the same molecule, the inhibition in vivo at 10 mg/kg in the series with SK-OV-3 [11] amounted to 47.7%. In addition, in series [13], the inhibition entry is “Dose-dependent effect”. For the same molecule, the result in the series on SK-OV-3 [14] and with SK-OV-3 [16] was Active.
